According to ChEMBL document CHEMBL1144519, “A Pd(0) based cross-coupling approach to the synthesis of 2-amidopurines and their evaluation as CDK inhibitors” (Bioorg Med Chem, 2007):

Legend:
[1] = molecular target: Cyclin-dependent kinase 5/CDK5 activator 1 (Homo sapiens, UniProt Q00535); test: Inhibition of recombinant mammalian CDK5/p25 expressed in Escherichia coli
Method in brief: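 Kinase was CDK5 with p25, a truncated p35 activator. Phosphate incorporation was measured on P81 phosphocellulose paper by scintillation counting. Activity is blank-corrected and expressed as % of activity without inhibitor, with DMSO controls.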

[2] = Inhibition of CDK1/Cyclin B from M phase starfish oocytes; design: species or system Marthasterias glacialis; details: oocyte
Method in brief: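 CDK1/cyclin B extracted in homogenization buffer from M-phase Marthasterias glacialis oocytes and affinity-purified on p9CKShs1-Sepharose, eluted with free p9CKShs1. Read-out was P81 phosphocellulose binding, phosphoric acid washes and scintillation counting. Values are blank-subtracted, % of uninhibited activity, with DMSO controls.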

Sequence of Cyclin-dependent kinase 5/CDK5 activator 1 (Q00535 whole entry, the tested form may be a part): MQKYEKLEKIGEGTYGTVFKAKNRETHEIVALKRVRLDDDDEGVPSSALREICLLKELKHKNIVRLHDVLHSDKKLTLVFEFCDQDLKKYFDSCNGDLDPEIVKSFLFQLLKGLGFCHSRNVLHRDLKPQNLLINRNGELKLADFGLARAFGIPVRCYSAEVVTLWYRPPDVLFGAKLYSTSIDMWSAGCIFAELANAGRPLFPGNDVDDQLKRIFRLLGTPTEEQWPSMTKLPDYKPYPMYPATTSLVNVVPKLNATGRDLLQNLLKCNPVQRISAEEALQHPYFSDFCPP
Sequence of Cyclin-dependent kinase 5/CDK5 activator 1 (Q15078 whole entry, further chain, the tested form may be a part): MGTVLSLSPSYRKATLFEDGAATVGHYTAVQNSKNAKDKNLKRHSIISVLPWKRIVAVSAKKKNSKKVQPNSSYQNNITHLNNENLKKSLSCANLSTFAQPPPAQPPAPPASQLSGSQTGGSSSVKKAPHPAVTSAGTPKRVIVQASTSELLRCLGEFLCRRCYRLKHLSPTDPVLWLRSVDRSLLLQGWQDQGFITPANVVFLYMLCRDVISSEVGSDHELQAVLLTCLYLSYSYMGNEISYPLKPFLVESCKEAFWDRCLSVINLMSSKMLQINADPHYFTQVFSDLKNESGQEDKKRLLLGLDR

Row | SMILES | IC50 [1] [nM] | IC50 [2] [nM]
1 | COCCNc1nc(C(=O)NC(C)C)nc2c1ncn2C(C)C | 13000 | 8300
2 | COc1ccc(CNc2nc(NC(=O)CC(C)=O)nc3c2ncn3C(C)C)cc1 | 1600 | 2400
3 | COCCNc1nc(NC(=O)c2ccc(OC)cc2)nc2c1ncn2C(C)C | – | > 10000
4 | COCCNc1nc(NC(=O)C(C)C)nc2c1ncn2C(C)C | 7000 | –
5 | COCCNc1nc(NC(=O)CC(C)=O)nc2c1ncn2C(C)C | – | > 10000
6 | COCCNc1nc(NC(=O)CC(C)C)nc2c1ncn2C(C)C | 6600 | 9600
7 | CC(C)NC(=O)c1nc(NCc2ccc(Cl)cc2)c2ncn(C(C)C)c2n1 | 2000 | 1700
8 | COc1ccc(CNc2nc(C(=O)NCC(C)C)nc3c2ncn3C(C)C)cc1 | 2100 | 2400
9 | COc1ccc(C(=O)Nc2nc(NCc3ccc(Cl)cc3)c3ncn(C(C)C)c3n2)cc1 | 19000 | 40000
10 | COc1ccc(CNc2nc(NC(=O)CC(C)C)nc3c2ncn3C(C)C)cc1 | 1800 | 2300
11 | COc1ccc(CNc2nc(NC(=O)C(C)C)nc3c2ncn3C(C)C)cc1 | 1300 | 940
12 | COc1ccc(CNc2nc(NC(=O)c3ccc(OC)cc3)nc3c2ncn3C(C)C)cc1 | 3400 | 4600
13 | CCCC(=O)Nc1nc(NCCOC)c2ncn(C(C)C)c2n1 | 10000 | 13000
14 | CC(C)C(=O)Nc1nc(NCc2ccc(Cl)cc2)c2ncn(C(C)C)c2n1 | 900 | 1200
15 | COc1ccc(CNc2nc(C(=O)NC(C)C)nc3c2ncn3C(C)C)cc1 | 2400 | 2300
16 | CCCC(=O)Nc1nc(NCc2ccc(Cl)cc2)c2ncn(C(C)C)c2n1 | 2100 | 2900
17 | COCCNc1nc(C(=O)NCC(C)C)nc2c1ncn2C(C)C | 16000 | 7200
18 | CCCC(=O)Nc1nc(NCc2ccc(OC)cc2)c2ncn(C(C)C)c2n1 | 3900 | 4400
19 | CC(C)CC(=O)Nc1nc(NCc2ccc(Cl)cc2)c2ncn(C(C)C)c2n1 | 1600 | 3000
